In ChEMBL document CHEMBL1127592, “Synthesis and SAR studies of novel triazolopyrimidine derivatives as potent, orally active angiotensin II receptor antagonists” (J Med Chem, 1994):

Experiments:
[1] = biological target: T1, Type-1 angiotensin II receptor B (Rattus norvegicus, UniProt P29089); experiment: Displacement of [125I]-Sar1-Ile8-A II from rat adrenal Angiotensin-1 (AT-1) receptor
T1 sequence (P29089 whole entry): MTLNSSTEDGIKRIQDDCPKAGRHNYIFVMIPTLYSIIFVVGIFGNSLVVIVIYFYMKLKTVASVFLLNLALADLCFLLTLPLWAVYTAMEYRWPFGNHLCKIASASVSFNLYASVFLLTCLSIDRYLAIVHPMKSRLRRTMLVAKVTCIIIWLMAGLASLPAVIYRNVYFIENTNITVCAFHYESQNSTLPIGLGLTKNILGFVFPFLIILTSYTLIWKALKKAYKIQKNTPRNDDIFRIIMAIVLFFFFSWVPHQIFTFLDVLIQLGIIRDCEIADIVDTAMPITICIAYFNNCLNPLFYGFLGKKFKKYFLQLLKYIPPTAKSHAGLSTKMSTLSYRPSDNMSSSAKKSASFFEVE

Rattus norvegicus [2] = experiment: Change in mean arterial blood pressure in renal artery ligated hypertensive rats, orally dosed at 1 mg/kg; assay type: functional; conditions: route oral
Outline: (§1)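 Male CD Sprague-Dawley rats (250-270 g), left renal artery ligated under ketamine (100 mg/kg ip); catheterized for direct recording 2-3 days before test. Single oral gavage, 3-7 rats/group. MAP recorded before and for 16 h after dosing; value is maximal MAP decrease, mean ± SEM; decrease under 15 mmHg counted as no effect.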

Rattus norvegicus [3] = experiment: Change in systolic arterial blood pressure in renal artery ligated hypertensive rats, orally dosed at 10 mg/kg; assay type: functional; conditions: route oral
Outline: (§2)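 Conscious male CD Sprague-Dawley rats (250-270 g) with left renal artery ligated several days earlier under ketamine. Single oral gavage, 3-8 rats/group. Systolic pressure by indirect tail-cuff sphygmomanometry before and 3 h post-dose; change reported as SAP decrease at 3 h, mean ± SEM.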

[4] = biological target: T2, Type-2 angiotensin II receptor (Rattus norvegicus, UniProt P35351); experiment: In vitro binding affinity against angiotensin-2 (AT-2) receptor in rat adrenal
T2 sequence (P35351 whole entry): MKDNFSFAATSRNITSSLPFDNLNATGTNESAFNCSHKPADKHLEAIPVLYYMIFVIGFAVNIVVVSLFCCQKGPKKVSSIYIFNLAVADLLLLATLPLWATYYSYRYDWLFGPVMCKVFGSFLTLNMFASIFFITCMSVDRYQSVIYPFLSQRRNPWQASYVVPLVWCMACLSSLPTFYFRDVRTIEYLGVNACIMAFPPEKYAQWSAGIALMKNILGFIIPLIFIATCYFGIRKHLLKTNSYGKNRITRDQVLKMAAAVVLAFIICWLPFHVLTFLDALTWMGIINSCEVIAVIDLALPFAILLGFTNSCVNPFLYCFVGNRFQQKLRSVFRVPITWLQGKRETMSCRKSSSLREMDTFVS
Outline: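 Rat adrenal membranes (25-40 μg protein) in Tris-HCl 50 mM, MgCl2 5 mM, 0.25% BSA, pH 7.2, with 0.2 nM [125I]Sar1-Ile8-AII and drug at 10^-9 to 10^-4 M, 60 min, 25 °C. 20 mM DTT included or omitted to separate AT1 and AT2 binding. Nonspecific binding with 1 μM AII; filtration. IC50 by log-logit, Ki by LIGAND; one experiment in triplicate.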

Rattus norvegicus [5] = experiment: Compound at a dose of 1 mg/kg was administered orally and evaluated for change in mean arterial blood pressure in renal artery ligated hypertensive rats; assay type: functional; conditions: route oral; outline: as §1
Rattus norvegicus [6] = experiment: Compound at a dose of 10 mg/kg was administered orally and evaluated for change in systolic arterial blood pressure in renal artery ligated hypertensive rats; assay type: functional; conditions: route oral; outline: as §2

SMILES	Ki [1] [nM]	Change in blood pressure (Rattus norvegicus [2]) [mmHg]	Change in blood pressure (Rattus norvegicus [3]) [mmHg]	Ki [4] [nM]	Change in blood pressure (Rattus norvegicus [5]) [mmHg]	Change in blood pressure (Rattus norvegicus [6]) [mmHg]
CCCc1nc(CCC)n2nc(O)nc2c1Cc1ccc(-c2ccccc2-c2nn[nH]n2)cc1	659	-22.2	-72.6	–	–	–
CCCc1nc(C)n2ncnc2c1Cc1ccc(-c2ccccc2-c2nn[nH]n2)cc1	12	-20.1	-89.7	–	–	–
CCCc1nc(C)n2nc(COC)nc2c1Cc1ccc(-c2ccccc2-c2nn[nH]n2)cc1	15	-13.2	-73.1	–	–	–
CCCc1ncn2ncnc2c1Cc1ccc(-c2ccccc2-c2nn[nH]n2)cc1	50	–	-20	–	–	–
CCCc1nc(C)n2cnnc2c1Cc1ccc(-c2ccccc2-c2nn[nH]n2)cc1	10	-24.2	-77.2	–	–	–
CCCc1nc(COC)n2nc(O)nc2c1Cc1ccc(-c2ccccc2-c2nn[nH]n2)cc1	92	-18.5	-88.7	–	–	–
CCCc1nc(C)n2[nH]c(=O)nc2c1Cc1ccc(-c2ccccc2-c2nnn[nH]2)cc1	24	–	–	79200	-39.6	-92.2
CCCc1nc(C)n2c(=O)n(CC(=O)OCC)nc2c1Cc1ccc(-c2ccccc2-c2nn[nH]n2)cc1	12	-21.6	-71.7	–	–	–
CCCc1nc(C)n2c(O)nnc2c1Cc1ccc(-c2ccccc2-c2nn[nH]n2)cc1	10	-44.6	-87.5	–	–	–
CCCc1nc(C)n2nc(C(=O)O)nc2c1Cc1ccc(-c2ccccc2-c2nn[nH]n2)cc1	35	-13.4	-36.4	–	–	–
CCCc1ncn2nc(O)nc2c1Cc1ccc(-c2ccccc2-c2nn[nH]n2)cc1	46	-17.9	-38.3	–	–	–
CCCc1nc(SC)n2c(O)nnc2c1Cc1ccc(-c2ccccc2-c2nn[nH]n2)cc1	–	–	-15.6	–	–	–
CCCc1nc(C)n2nc(S)nc2c1Cc1ccc(-c2ccccc2-c2nn[nH]n2)cc1	10	-19.7	-57.8	–	–	–
Cc1nc(C2CC2)c(Cc2ccc(-c3ccccc3-c3nn[nH]n3)cc2)c2nc(O)nn12	82	-12.3	-51.1	–	–	–
CCCc1nc(CO)n2nc(C)nc2c1Cc1ccc(-c2ccccc2-c2nn[nH]n2)cc1	27	–	-21.4	–	–	–
CCCc1nc(C)n2nc(S(=O)(=O)NC)nc2c1Cc1ccc(-c2ccccc2-c2nn[nH]n2)cc1	139	-14.1	-37.2	–	–	–
CCCc1nc(C)n2c(=O)n(C)nc2c1Cc1ccc(-c2ccccc2-c2nn[nH]n2)cc1	53	-25.1	-48.8	–	–	–
CCCCc1nc(C)n2nc(O)nc2c1Cc1ccc(-c2ccccc2C(=O)O)cc1	622	–	-23.5	–	–	–
CCc1nc(C)n2nc(O)nc2c1Cc1ccc(-c2ccccc2-c2nn[nH]n2)cc1	35	-20.1	-72.8	–	–	–
CCCc1nc(C)n2nc(SC)nc2c1Cc1ccc(-c2ccccc2-c2nn[nH]n2)cc1	174	-11.8	-32.2	–	–	–
CCCc1nc(C)n2nc(OC)nc2c1Cc1ccc(-c2ccccc2-c2nn[nH]n2)cc1	27	–	-26.2	–	–	–
CCCc1nc(CO)n2nc(O)nc2c1Cc1ccc(-c2ccccc2-c2nn[nH]n2)cc1	10	-21.5	-40.6	–	–	–

SMILES	Ki [1] [nM]	Change in blood pressure (Rattus norvegicus [2]) [mmHg]	Change in blood pressure (Rattus norvegicus [3]) [mmHg]	Ki [4] [nM]	Change in blood pressure (Rattus norvegicus [5]) [mmHg]	Change in blood pressure (Rattus norvegicus [6]) [mmHg]
CCCc1nc(C)n2nc(S(=O)(=O)N(C)C)nc2c1Cc1ccc(-c2ccccc2-c2nn[nH]n2)cc1	185	–	-7.2	–	–	–
CCCc1nc(C)n2nc(NC)nc2c1Cc1ccc(-c2ccccc2-c2nn[nH]n2)cc1	5	-23.6	-65.3	–	–	–
CCCc1nc(C)n2nc(N)nc2c1Cc1ccc(-c2ccccc2-c2nn[nH]n2)cc1	1	-33.4	-77.2	–	–	–
CCCc1nc(C)n2nc(CC)nc2c1Cc1ccc(-c2ccccc2-c2nn[nH]n2)cc1	8	-8.9	-69	–	–	–
CCCc1nc(CC)n2nc(O)nc2c1Cc1ccc(-c2ccccc2-c2nn[nH]n2)cc1	225	-46.5	-75.8	–	–	–
CCCc1nc(C)n2nc(C(F)(F)F)nc2c1Cc1ccc(-c2ccccc2-c2nn[nH]n2)cc1	147	–	-11.8	–	–	–
CCCc1nc(COC)n2nc(C)nc2c1Cc1ccc(-c2ccccc2-c2nn[nH]n2)cc1	111	-21.8	-44.4	–	–	–
CCCCc1nc(C)n2c(S)nnc2c1Cc1ccc(-c2ccccc2-c2nn[nH]n2)cc1	106	-24.3	-86.3	–	–	–
CCCc1nc(C)n2nc(C)nc2c1Cc1ccc(-c2ccccc2-c2nn[nH]n2)cc1	32	-17.9	-71.8	–	–	–
CCCc1nc(C)n2nc(S(N)(=O)=O)nc2c1Cc1ccc(-c2ccccc2-c2nn[nH]n2)cc1	11	-14.5	-61.3	–	–	–
CCCc1nc(C)n2nc(SCC(=O)OCC)nc2c1Cc1ccc(-c2ccccc2-c2nn[nH]n2)cc1	99	–	-26.4	–	–	–
CCCc1nc(C)n2c(O)nnc2c1Cc1ccc(NC(=O)c2ccccc2S(=O)(=O)O)cc1	41	–	-18.3	–	–	–
CCCCc1nc(C)n2nc(O)nc2c1Cc1ccc(-c2ccccc2-c2nn[nH]n2)cc1	30	-22.1	-91.5	–	–	–
CCCc1nc(C)n2c(S)nnc2c1Cc1ccc(-c2ccccc2-c2nn[nH]n2)cc1	127	-22.4	-90.2	–	–	–
CCCc1nc(C)n2nc(CC(=O)OCC)nc2c1Cc1ccc(-c2ccccc2-c2nn[nH]n2)cc1	9	-18.1	-84	–	–	–
CCCc1nc(C)n2c(=O)n(CCO)nc2c1Cc1ccc(-c2ccccc2-c2nn[nH]n2)cc1	6	-25.6	-67.9	–	–	–
CCCc1nc(C)n2nc(C(=O)OCC)nc2c1Cc1ccc(-c2ccccc2-c2nn[nH]n2)cc1	23	-14.9	-76.7	–	–	–
CCCc1nc(C)n2nc(CO)nc2c1Cc1ccc(-c2ccccc2-c2nn[nH]n2)cc1	5	-25.4	-62.5	–	–	–
CCCc1nc(C)n2nc(-c3ccccc3)nc2c1Cc1ccc(-c2ccccc2-c2nn[nH]n2)cc1	175	-13.3	-48.2	–	–	–
CCCc1nc(C)n2nc(NCC(=O)OCC)nc2c1Cc1ccc(-c2ccccc2-c2nn[nH]n2)cc1	32	-5.7	-73.6	–	–	–
CCCCc1nc(Cl)c(CO)n1Cc1ccc(-c2ccccc2-c2nnn[nH]2)cc1 [LOSARTAN]	–	-32.9	-104.2	–	–	–
